“Also recorded” adds a separate entry of the source.
Experiments:
[1] = Pharmacokinetic studies in C57BL/6 mice; type: in vivo; conditions: male, C57BL/6, mouse, brain, intraperitoneal
[2] = Brain tissue binding assay; type: in vitro ADME
[3] = tested on: mouse forebrain primary neuronal cultures; test: Neuronal histone acetylation assay; type: cell-based; conditions: 10 μM, 24 h, relative to vehicle
Method in brief: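 Primary mouse forebrain neurons were treated on culture day 13 for 24 h at 10 μM, then formaldehyde-fixed. They were stained with anti-AcH3K9 or anti-AcH4K12 and a green fluorescent secondary, and fluorescence was read by microcytometer. Read-out was the percentage of cells above a baseline threshold set in DMSO-treated cells. Two experiments in triplicate from separate dissections and cultures.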

[4] = tested on: CK-p25 mice; test: Context-dependent fear conditioning in CK-p25 mice; type: in vivo, mouse; conditions: 1 mg/kg i.p. daily for 10 days
Method in brief: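 CK-p25 male mice induced at 3 months of age for 6 weeks for forebrain p25 expression; p25-lacking heterozygous littermates as controls. Test compound in 5% DMSO, then 30% Cremophor/65% saline, given i.p. daily for 10 days before behaviour; vehicle without compound. Training: 3 min habituation, two 2 s 0.8 mA shocks 30 s apart, 15 s more. Freezing scored on 3 min context re-exposure 24 h later. Mean ± SEM; ANOVA/Tukey or one-tailed t test.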

[5] = tested on: hippocampal CA1 neurons of CK-p25 mice; test: Immunohistochemistry of H4K12 acetylation in hippocampal CA1 neurons; type: in vivo, mouse; conditions: after 10 day treatment, compared to vehicle treated group
Method in brief: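 Hippocampal tissue from CK-p25 mice given test compound or vehicle i.p. daily for 10 days. Coronal 40 μm slices were permeabilised in 0.1% Triton X-100, blocked, and incubated overnight with acetyl-histone antibody in 0.3% Triton X-100/10% FBS in PBS. Fluorescent secondary and Hoechst nuclear stain followed. Confocal images at identical settings. Mean signal in 20–40 non-apoptotic cells per condition was scored blind. Mean ± SEM.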

[6] = tested on: CK-p25 mice; test: Tolerability on daily dosing in CK-p25 mice; type: in vivo, mouse
Method in brief: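 Induced CK-p25 mice were given test compound i.p. daily for 10 days, dissolved in 5% DMSO then diluted in 30% Cremophor/65% physiological saline and prepared immediately before injection. Mortality and toxicity were noted over the treatment period.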

[7] = tested on: wild-type male C57BL/6 mice; test: Tolerability on daily dosing in wild-type mice; type: in vivo, mouse; conditions: 30 mg/kg daily for 10 consecutive days

Compound	Kp [1]	fraction unbound [2]	AcH3K9 acetylation change [3]	AcH4K12 acetylation change [3]	contextual fear conditioning, freezing [4]	H4K12 acetylation in hippocampal CA1 neurons [5]	toxicity ([6]; 1 mg/kg, CK-p25 mice)	mortality ([6]; 10 mg/kg, over 10 day treatment, single study, unknown cause)	toxicity [7]
CC(=O)NC1CCN(C(=O)Nc2cc(-c3cccs3)ccc2N)CC1 [BRD3227]	0.01	–	–	–	–	–	–	–	–
Nc1ccc(-c2ccncc2)cc1NC(=O)N1CCCC1 [BRD6688]	0.26	0.54	significant increases	significant increases	rescued the memory defects; also recorded: restored the freezing response to normal levels	increased H4K12 acetylation	No toxicity was observed	5 out of 10	No toxicity was observed
